The list is not random: actives were taken first. Their share in the collection is about 2.1%.
CXCR6 inh = blocks human CXCR6 beta-arrestin recruitment; O00574; CHO-K1 PathHunter CXCR6 beta-arrestin, luminescence; inhibition, % at 20 µM; hit rate 0.36% among 360,000; AID 602244; in the data active = inhibition above about 34%, passing the limit was not always enough;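 also: antagonist mode with CXCL16 agonist at 10 nM final; 0% = 10 nM CXCL16 with DMSO and 100% = unstimulated wells without agonist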
APJ antagonist = blocks the human apelin receptor APJ; inhibition, % at 20 µM; CHO-K1 APJ beta-arrestin complementation, luminescence; AID 2521; P35414; hit rate 0.32% among 330,000;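 active = inhibition above about 40% at 20 µM, limit read from the data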;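 also: cells challenged with 10 nM apelin-13 agonist together with compound; plate controls were apelin-13 plus DMSO wells for no effect and DMSO wells lacking apelin-13 for full effect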
m5-HT2A agonist = agonists of mouse serotonin 5-HT2A receptor (HTR2A) | CHO-K1 mHTR2A beta-arrestin complementation, luminescence; percent of 30 µM serotonin response | P35363 | hit rate 0.66% among 360,000 | activation, % at 7.6 µM | AID 624169;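 active = activation above a run cutoff, the mean activation of all tested compounds plus 3 SD, cut at about 14% in these data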;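 also: 0% = plate median of compound wells and 100% = 30 µM serotonin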
Target sequence (P35363 whole entry, looked up): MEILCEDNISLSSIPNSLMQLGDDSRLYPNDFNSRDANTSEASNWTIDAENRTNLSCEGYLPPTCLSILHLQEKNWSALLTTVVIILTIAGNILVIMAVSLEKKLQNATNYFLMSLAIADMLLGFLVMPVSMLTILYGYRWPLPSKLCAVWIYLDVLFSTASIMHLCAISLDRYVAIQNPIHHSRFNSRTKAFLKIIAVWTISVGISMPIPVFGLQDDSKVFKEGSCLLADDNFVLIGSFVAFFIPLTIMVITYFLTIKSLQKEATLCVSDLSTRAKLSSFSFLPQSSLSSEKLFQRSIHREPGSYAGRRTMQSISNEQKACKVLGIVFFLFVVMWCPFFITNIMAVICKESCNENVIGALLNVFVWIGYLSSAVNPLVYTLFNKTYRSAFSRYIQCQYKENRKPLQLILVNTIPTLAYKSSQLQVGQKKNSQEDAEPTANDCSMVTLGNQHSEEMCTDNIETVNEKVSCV
APJ agonist = activates the human apelin receptor APJ | activation, % at 20 µM | hit rate 0.11% among 330,000 | P35414 | CHO-K1 APJ PathHunter beta-arrestin, luminescence; 0% DMSO wells, 100% apelin;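 active = activation more than six SD over the plate average, tested at 20 µM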;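 also: 0% = DMSO alone and 100% = apelin-13 at 10 nM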
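Assay system: engineered CHO-K1 APJ arrestin reporter cells; Amount: 1000 CHO-K1 reporter cells seeded per well; Dosing: one dose, 20 µM compound, 1% DMSO; Times: compound stimulation 90 min at 25 °C, detection 60 min; Measured by: luminescent beta-gal fragment complementation, chemiluminescent substrate; Read-out: APJ–arrestin association signal; Controls: DMSO vs Apelin-13 10 nM.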
EBI2 antag = antagonists of human EBI2 receptor. P32249. EBI2 beta-arrestin recruitment, luminescence, 7a,25-OHC stimulated. inhibition, % at 5 µM. hit rate 0.81% among 360,000; in the data active = inhibition above about 38%;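 also: enzyme fragment complementation signal reports receptor beta-arrestin coupling in cells; 0% = agonist plus DMSO wells and 100% = wells without agonist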
CCR6 antagonist = blocks CCL20-driven beta-arrestin recruitment at human CCR6. inhibition, % at 20 µM. AID 493098. hit rate 0.49% among 340,000. CHO-K1 CCR6 PathHunter beta-arrestin, luminescence, CCL20-stimulated;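 active = compounds whose inhibition of the agonist-driven luminescence signal at 20 µM reaches about 50%, limit read from the data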;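 also: cells stimulated with CCL20 at 14 nM final; plate controls were DMSO with CCL20 for no effect and DMSO without agonist for full effect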
MOR ag counter = counter-screen for mouse HTR2A agonists: human mu opioid receptor agonists. hit rate 5.3% among 2,300. U2OS OPRM1 beta-arrestin PathHunter, luminescence; DMSO 0%, DAMGO 9.3 µM 100%. AID 624380. activation, % at 9.3 µM. shares compounds with m5-HT2A agonist;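 active = mean activation above the mean of DMSO-only wells plus 3 SD, cut at about 0.5% in these data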
m5-HT2A ag conf = mouse HTR2A agonism confirmed; activation, % at 7.6 µM; shares compounds with m5-HT2A agonist; CHO-K1 PathHunter beta-arrestin recruitment, luminescence; DMSO 0%, 30 µM serotonin 100%; hit rate 19% among 2,300;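 active = mean activation across triplicates above the hit threshold derived in the original primary screen, cut at about 15% in these data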
* marks the source's active call; other numbers are inactive results; / = not tested or not shown.

SMILES	CXCR6 inh	APJ antagonist	m5-HT2A agonist	APJ agonist	EBI2 antag	CCR6 antagonist	MOR ag counter	m5-HT2A ag conf
O=S(=O)(CCNCc1ccco1)NC1CCCCC1	-3.4	/	0.3	/	-5.5	11.3	/	/
CC1CCCCN1CCNC(=O)C1CCN(S(=O)(=O)N2CCCCC2)CC1 (configuration not stated)	0.4	-1.5	15.4*	3.4	-2.5	4.3	-0.5	-2.1
O=C(COc1ccc(S(=O)(=O)NC2CCCCC2)cc1)NC1CC1	-2.7	10.4	5.7	-0.8	-9.0	0.1	/	/
CCOC(=O)NC(=O)CSc1ccc(S(=O)(=O)N(C)C2CCCCC2)cn1	-8.3	-7.9	12.9	-0.4	6.8	5.6	/	/
Cc1cc(Cl)ccc1C(O)c1ncc(-c2ccc(F)cc2)[nH]1 (configuration not stated)	-3.8	/	-0.2	/	-0.2	/	/	/
COc1cc(C)nc(Oc2ccc(=O)n(C)n2)n1	-18.2	/	15.2*	/	3.6	5.8	-0.4	-1.4
COc1ccc(NC(=O)C2CCCNC2=O)cc1 (configuration not stated)	3.1	-2.9	6.1	-1.1	-9.1	-0.7	/	/
COC(=O)[C@@]12C[C@@H](CC(=O)NCCc3ccccc3OC)C(=O)N(CCc3ccc(OC)c(OC)c3)C1=CCC(C)(C)C2	/	/	-2.2	/	7.5	/	/	/
CCN(CC)C(=O)Cn1cc(C(=O)C(=O)N2CCN(C)CC2)c2ccccc21	-2.9	7.8	16.4*	-4.8	3.0	3.1	-0.7	0.3
CCC(CC)C(=O)NCCc1cc2ccc(C)cc2[nH]c1=O	-2.5	11.8	21.3*	-0.9	0.7	-5.1	-0.3	-5.4
COc1ccc(OC)c(NC(=O)CSCc2cnn(-c3ccccc3)c2-n2cccc2)c1	-2.7	10.5	4.0	-4.2	14.9	12.9	/	/
Cc1ccccc1NC(=S)NC(NC(=O)c1ccco1)C(Cl)(Cl)Cl (configuration not stated)	3.7	18.8	16.8*	-4.1	-1.2	15.8	-0.6	-5.6
Cc1ccc(S(=O)(=O)c2nc(-c3ccc(F)cc3)oc2SCC(=O)NCC2CCCO2)cc1 (configuration not stated)	-12.0	-1.0	14.9*	3.7	0.2	-2.5	-0.7	-3.0
O=C(Oc1ccc(Br)cc1C(=S)N1CCOCC1)c1ccc([N+](=O)[O-])cc1[N+](=O)[O-]	3.9	-56.1	-4.4	6.5	0.5	7.4	/	/
CC(C)C[C@H]1CNC(=S)N1C[C@H]1CCCN1C[C@H](Cc1ccc(O)cc1)N1C[C@H](Cc2ccccc2)N(CCc2ccccc2)C1=S	13.8	/	-2.0	/	15.6	/	/	/
CCOc1ccc(C(=O)/C=C/c2cc(OC)c(OC)c(OC)c2)cc1	2.8	2.0	-4.1	-2.1	12.4	13.2	/	/
CC(=O)N1c2ccc(S(=O)(=O)NCCC(=O)Nc3ncccc3C)cc2CC1C (configuration not stated)	-6.0	1.8	14.7*	-6.6	6.6	8.7	-0.7	-3.8
COc1cc(C#N)ccc1OC(=O)c1cccc(S(=O)(=O)N2CCN(C)CC2)c1	6.4	11.3	18.3*	-0.2	2.6	6.8	-0.7	-5.8
Cc1noc(C)c1CSCC(=O)N(C)CC(=O)Nc1ccccc1Cl	2.5	-4.9	14.5*	-0.1	-5.9	-8.8	-0.6	-2.2
Cc1ccc(-c2nc3cc(NS(=O)(=O)c4ccc(C)cc4)ccc3o2)cc1	4.6	-1.1	-6.2	-1.6	3.1	-10.9	/	/
COc1ccccc1N1CCN(C(=O)/C=C/c2ccco2)CC1	4.7	19.2	-0.1	-1.4	7.0	9.1	/	/
NC(=S)N/N=C/c1ccccc1	-0.9	3.2	1.4	-1.7	-1.7	-6.3	/	/
COc1ccccc1CNC(=O)CN(c1ccc(C)cc1)S(=O)(=O)c1c(C)noc1C	5.3	10.4	17.2*	0.0	10.4	18.9	-0.6	-4.9
COc1ccc(S(=O)(=O)N(C)CC(=O)N2CCN(C)CC2)cc1Cl	3.0	1.4	1.5	-1.0	-7.7	-7.7	/	/
CN(C)S(=O)(=O)c1cccc(NC(=O)c2cccc(N3C(=O)CCC3=O)c2)c1	1.8	25.8	-5.8	9.1	-4.0	1.0	/	/
SMILES	CXCR6 inh	APJ antagonist	m5-HT2A agonist	APJ agonist	EBI2 antag	CCR6 antagonist	MOR ag counter	m5-HT2A ag conf
CC1CCN(c2ncnc3nc[nH]c23)CC1	-2.1	-54.2	25.2*	-2.9	-8.7	3.9	0.0	1.2
CC(C)c1ccc(NC2CCCN(C(=O)c3ccc4nccnc4c3)C2)cc1 (configuration not stated)	-2.2	4.3	20.7*	-4.4	-10.0	6.4	-0.5	-3.2
CCOc1ccc(NC(=O)CCN2CCN(c3ccccc3F)CC2)cc1	-3.7	-2.7	21.3*	-4.1	3.4	7.5	-0.8	45.2*
COc1ccc(-c2cccc(NS(=O)(=O)c3ccc([N+](=O)[O-])cc3)c2)nn1	-7.1	-57.2	-2.3	6.8	3.0	13.4	/	/
Cc1ccc2c(cnn2C(=O)CCC(=O)NCc2ccccc2Cl)c1	1.4	8.9	19.4*	-2.0	-1.6	4.0	-0.4	-1.4
Cc1ccc(C(=O)N/C(=C/c2ccc(-c3cccc([N+](=O)[O-])c3)o2)C(=O)NC(C)C)cc1	-1.4	-3.8	21.1*	0.6	-23.7	-4.3	-0.1	1.1
Cc1ccc(C)c(NC(=O)CCN2CCOCC2)c1	-0.7	-4.8	19.7*	-3.1	2.3	-3.0	-0.3	-0.1
Cc1cccc(NS(=O)(=O)c2ccc(C(=O)N3CCN(c4ccccc4O)CC3)cc2)c1C	-13.4	-47.6	16.4*	7.6	-22.4	-12.2	0.5*	5.1
COC(=O)c1cc(S(=O)(=O)NCc2ccc(S(N)(=O)=O)cc2)oc1C	-2.2	0.4	-0.1	-4.0	1.2	-7.9	/	/
Cc1ccccc1NC(=O)c1cn(-c2ccccc2)nc1-c1ccccc1	3.5	-10.3	10.7	-2.2	11.8	16.8	/	/
Cc1ccccc1CN1CCN(CC2CC2)CC1CCO (configuration not stated)	3.6	8.0	5.2	-0.1	-4.5	12.2	/	/
CCOC(=O)C1CCN(C(=O)Nc2ccccc2Cl)CC1	1.2	6.3	15.0*	4.0	-12.3	-15.1	-0.7	-0.9
CC(OC(=O)CCCN=C1NS(=O)(=O)c2ccccc21)C(=O)Nc1ccccc1F (configuration not stated)	-10.5	-10.0	25.4*	-7.5	4.3	4.8	-0.6	-4.4
